Results: article PMC10267526 (The Journal of Biological Chemistry, 2023)

Experiments:
hTRPML1 = conditions: ref [11], [12], cited from earlier work
hTRPML1-nLuc [1] = biological target: T1, hTRPML1-nLuc (Homo sapiens, UniProt Q9GZU1); assay: In-cell BRET kinetics of competitive binding; conditions: for koff: read-out: koff of unlabeled compound
How it was run: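 hTRPML1-nLuc HEK293T cells in Opti-MEM were given nLuc substrate plus inhibitor, shaken 5 min and read for a 1-min baseline. The reader then injected tracer (2.0 μM final) premixed with one of two concentrations of unlabeled compound, or DMSO vehicle; 60 μM reference antagonist defined nonspecific binding. Specific BRET versus time was fitted to the Motulsky–Mahan competitive kinetics model with tracer kon/koff obtained separately. n = 6/concentration, single experiment.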

hTRPML1-nLuc [2] = biological target: T1, hTRPML1-nLuc; assay: In-cell BRET competitive displacement of MRC087; assay type: binding
How it was run: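 hTRPML1-nLuc HEK293T cells (2 × 10^5/100 μl, 48 h post-transfection) in Opti-MEM received tracer at 2.0 μM final and serially diluted test compound (final DMSO 1%). After 2 h incubation, nLuc substrate plus inhibitor was added and emissions read at 460/610 nm. BRET was normalised to probe-only and no-probe wells and fitted for EC50, then converted to KdA by Cheng–Prusoff using tracer Kd. n = 3–4/concentration, three independent experiments.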

GCaMP6f-hTRPML1 [3] = biological target: T2, GCaMP6f-hTRPML1 (Homo sapiens, UniProt Q9GZU1); assay: GCaMP6f Ca2+ indicator channel activation assay; assay type: cell-based
T2 sequence (Q9GZU1 whole entry): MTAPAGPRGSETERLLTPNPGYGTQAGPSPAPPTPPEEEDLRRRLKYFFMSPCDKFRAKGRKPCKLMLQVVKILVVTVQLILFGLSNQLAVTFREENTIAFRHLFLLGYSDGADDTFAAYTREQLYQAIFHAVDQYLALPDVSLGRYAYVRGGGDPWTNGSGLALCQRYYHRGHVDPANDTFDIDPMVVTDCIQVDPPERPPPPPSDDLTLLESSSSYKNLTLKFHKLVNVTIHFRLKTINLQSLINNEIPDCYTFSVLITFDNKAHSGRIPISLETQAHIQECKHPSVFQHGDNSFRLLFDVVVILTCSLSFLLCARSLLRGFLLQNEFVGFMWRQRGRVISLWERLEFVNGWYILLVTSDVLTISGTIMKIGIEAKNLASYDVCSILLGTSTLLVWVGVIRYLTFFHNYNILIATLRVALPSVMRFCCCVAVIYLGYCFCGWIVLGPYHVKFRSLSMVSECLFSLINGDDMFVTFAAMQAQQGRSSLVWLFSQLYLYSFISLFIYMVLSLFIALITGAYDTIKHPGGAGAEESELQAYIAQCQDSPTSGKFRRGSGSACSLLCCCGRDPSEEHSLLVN
How it was run: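 HEK293T cells were transfected with GCaMP6f-hTRPML1 and seeded at 4 × 10^5 cells/100 μl in poly-D-lysine plates. After 24 h the medium was changed to phenol red-free DMEM, with a further 24 h growth. Plates were equilibrated 10 min at RT and 10 min at 25 °C, followed by a 1-min baseline read every 5 s. The 10× compound in Ca2+-free HEPES buffer was injected and reads continued 6 min (ex 480 ± 25, em 549–562 nm; final DMSO 0.5%). Baseline-normalised AUC was scaled to DMSO (0%) and reference agonist (100%), and EC50 was taken from a nonlinear fit. n = 6/concentration, three independent experiments.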

GCaMP6f-hTRPML1 [4] = biological target: T2, GCaMP6f-hTRPML1; assay: GCaMP6f Ca2+ indicator channel assay; assay type: cell-based
How it was run: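 GCaMP6f-hTRPML1-transfected HEK293T cells were preincubated 10 min at RT with test compound. After a 1-min baseline (reads every 5 s), reference agonist was injected at 25 μM final and fluorescence recorded a further 6 min (ex 480 ± 25, em 549–562 nm; 0.5% DMSO). Compounds were diluted in nominally Ca2+-free HEPES-buffered solution. Baseline-normalised AUC was scaled to DMSO and agonist controls, and IC50 was derived by nonlinear fit. n = 6/concentration, two independent experiments.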

T1 sequence (Q9GZU1 whole entry): as above

SMILES	EC50 (hTRPML1; read-out: EC50 in previous studies) [µM]	Kd (hTRPML1-nLuc [1]) [µM]	residence time (hTRPML1-nLuc [1]) [min]	koff (hTRPML1-nLuc [1]) [s⁻¹]	Kd (hTRPML1-nLuc [2]) [µM]	EC50 (GCaMP6f-hTRPML1 [3]) [µM]	IC50 (GCaMP6f-hTRPML1 [4]) [µM]	IC50 (hTRPML1; read-out: IC50 in previous studies) [µM]	kon (hTRPML1-nLuc [1]; read-out: kon of unlabeled compound) [M⁻¹ s⁻¹]
CC1CC(C)(C)N(C(=O)CN2C(=O)c3ccccc3C2=O)c2ccccc21 (stereo not shown) [compound 1, 2-(2-oxo-2-(2,2,4-trimethyl-3,4-dihydroquinolin-1(2H)-yl)ethyl)isoindoline-1,3-dione]	9.7	37.3	1.5	0.0108	19.8 ± 1.8	13 ± 3.1			
COc1ccccc1N1CCN(c2ccccc2NS(=O)(=O)c2ccccc2)CC1 [compound 8, N-(2-(4-(2-methoxyphenyl)piperazin-1-yl)phenyl)benzenesulfonamide]		1	1.5	0.0112	2.8 ± 1.2		2.8 ± 0.2	1.8	10700
